# Measured values from different studies.
# Each line is one published result; the experiments were not run side by side.
# CNR1: Cannabinoid receptor 1 (CNR1, Homo sapiens, UniProt P21554)
# SRD5A1: 3-oxo-5-alpha-steroid 4-dehydrogenase 1 (SRD5A1, Homo sapiens, UniProt P18405)
# HTR2A: 5-hydroxytryptamine receptor 2A (HTR2A, Homo sapiens, UniProt P28223)
SMILES,target,effect on,action,method,cells,concentration,inhibition [%]
NC/C(=C\F)COc1cccc(Cn2c(=S)[nH]c(=O)c3[nH]cnc32)c1,CNR1,ligand displacement,,radioligand,,10 µM,< 50
Cc1cc(F)cc2c(CCC(=O)N[C@@H]3C(=O)NC[C@H]3O)c(-c3ccc(F)cc3)[nH]c12,CNR1,cell-free assay,,,,10 µM,-2
COC(=O)C=Cc1ccc(OC)c(OC)c1,SRD5A1,enzyme activity in cells,inhibitor,,HaCaT,50 µM,26.1
COc1cc2c3c(c1OC)-c1c(OC)ccc(-c4ccc(C#N)cc4)c1CC3N(C)CC2 (stereo not shown),HTR2A,ligand displacement,,radioligand,,10 µM,34
Cc1cc(O)c(-c2ccc([C@@H](C)CN(C)C)cc2)c2c1[nH]c(=O)c1sccc12,"Serine/threonine-protein kinase VRK2 (VRK2, Homo sapiens, UniProt Q86Y07)",enzyme activity,inhibitor,,,0.1 µM,3.23
COC(=O)C=Cc1ccc(OC(C)=O)c(OC(C)=O)c1,SRD5A1,enzyme activity in cells,inhibitor,,HaCaT,50 µM,25.1
C#Cc1cc(-c2cc(Nc3nc(N[C@@H](C)c4ccc(F)cn4)ncc3Cl)n[nH]2)ccc1C=O,"Cytoplasmic tyrosine-protein kinase BMX (BMX, Homo sapiens, UniProt P51813)",enzyme activity,inhibitor,,,0.2 µM,70.8
COc1cc2c3c(c1OC)-c1c(OC)ccc(N4CCOCC4)c1CC3N(C)CC2 (stereo not shown),HTR2A,ligand displacement,,radioligand,,10 µM,49
COc1cc(C=CC(=O)O)ccc1OC(C)=O,SRD5A1,enzyme activity in cells,inhibitor,,HaCaT,50 µM,18.6
CCN1/C(=C/C(C)=O)Sc2ccc(F)cc21,CNR1,ligand displacement,,radioligand,,10 µM,0
